Source: ChEMBL document CHEMBL2417518, “Vinyl sulfone-based peptidomimetics as anti-trypanosomal agents: design, synthesis, biological and computational evaluation” (J Med Chem, 2013)
Activity calls are given as the source filed them. No cut-off for these calls is given here.

Key:
[1] = system: Trypanosoma brucei brucei; experiment: Antitrypanosomal activity against bloodstream form of Trypanosoma brucei brucei MITat1.1 after 6 to 8 hrs by Alamar Blue assay; format: functional, organism-based; settings: in the assay text read “after 24 hrs” for “after 6 to 8 hrs”
Outline: (§1)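 T. b. brucei MITat1.1 cultured in HMI-9 with 10% heat-inactivated FBS, subcultured 1:10 every 24 h to stay in log phase, 37°C, 5% CO2. Seeded at 2×10^5 cells/ml with varying inhibitor concentrations or DMSO alone. Alamar Blue added after 6-8 h, total incubation 24 h. Absorbance read at 540 and 595 nm. EC50 from 4-parameter logistic fit of percent inhibition versus controls.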

HL-60 = experiment: Cytotoxicity against human HL60 cells after 48 hrs by Alamar Blue assay; format: cell-based; settings: hl-60, 48 h
Outline: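 HL-60 cells grown in RPMI-1640 with 10% heat-inactivated FBS, penicillin/streptomycin and 2 mM L-glutamine, 37°C, 5% CO2. Seeded at 2×10^5 cells/ml with varying inhibitor concentrations or DMSO alone. Alamar Blue added after 30-32 h, total incubation 48 h. Absorbance read at 540 and 595 nm. EC50 derived from percent signal inhibition versus inhibitor-free controls.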

[2] = Selectivity for bloodstream form of Trypanosoma brucei brucei MITat1.1 over human HL60 cells; parameters: species or system HL-60
Outline: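 Both were measured by seeding at 2×10^5 cells/ml with varying inhibitor concentrations, reading absorbance at 540 and 595 nm, and comparing to inhibitor-free controls.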

[3] = system: Trypanosoma brucei brucei; experiment: Antitrypanosomal activity against bloodstream form of Trypanosoma brucei brucei MITat1.1 assessed as bigeye phenotype at 0.78 uM after 24 hrs by epifluorescence microscopy relative to untreated control; format: functional, organism-based
Outline: (§2)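 Trypanosomes exposed to the stated concentration at 37°C for 24 h, then fixed 10 min at 37°C in 3% (w/v) paraformaldehyde (final). Washed in PBS with 15 mM sodium azide, then in water, and settled on poly-L-lysine coated coverslips. Kinetoplast/nucleus counts and morphology scored by epifluorescence microscopy against an untreated control.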

[4] = system: Trypanosoma brucei brucei; experiment: Antitrypanosomal activity against bloodstream form of Trypanosoma brucei brucei MITat1.1 assessed as increase in multinucleate cells at 0.78 uM after 24 hrs by epifluorescence microscopy relative to untreated control; format: functional, organism-based; outline: as §2
[5] = system: Trypanosoma brucei brucei; experiment: Antitrypanosomal activity against bloodstream form of Trypanosoma brucei brucei MITat1.1 after 24 hrs by Alamar Blue assay
[6] = system: Trypanosoma brucei brucei; experiment: Antitrypanosomal activity against bloodstream form of Trypanosoma brucei brucei MITat1.1 assessed as increase in multinucleate cells at 55.6 uM after 24 hrs by epifluorescence microscopy relative to untreated control; format: functional, organism-based; outline: as §2
[7] = system: Trypanosoma brucei brucei; experiment: Antitrypanosomal activity against bloodstream form of Trypanosoma brucei brucei MITat1.1 assessed as bigeye phenotype at 55.6 uM after 24 hrs by epifluorescence microscopy relative to untreated control; format: functional, organism-based; outline: as §2
[8] = system: Trypanosoma brucei brucei; experiment: Antitrypanosomal activity against bloodstream form of Trypanosoma brucei brucei; format: functional, organism-based; outline: as §1

Row | EC50 [1] [nM] | EC50 [5] [µM] | IC50 [8] [nM] | SMILES | Activity [1] | Activity (HL-60) | Selectivity ratio [2] | Activity [3] | Activity [4] | Activity [6] | Activity [7]
1 | 820 | – | – | CC(C)(C)OC(=O)NCCCC[C@@H](/C=C/C(=O)c1ccccc1)NC(=O)[C@H](Cc1ccccc1)NC(=O)OCc1ccccc1 | Dose-dependent effect | Toxic | >67.1 | – | – | – | –
2 | 70 | – | – | O=C(N[C@@H](Cc1ccccc1)C(=O)N[C@H](/C=C/S(=O)(=O)c1ccccc1)CCCCNS(=O)(=O)c1cccc2ccccc12)OCc1ccccc1 | Dose-dependent effect | – | >785.7 | Active | Active | – | –
3 | 250 | – | – | Cc1ccc(S(=O)(=O)NCCCC[C@@H](/C=C/S(=O)(=O)c2ccccc2)NC(=O)[C@H](Cc2ccccc2)NC(=O)OCc2ccccc2)cc1 | Dose-dependent effect | – | >220 | – | – | – | –
4 | 22400 | – | – | Cl.NCCCC[C@@H](/C=C/S(=O)(=O)c1ccccc1)NC(=O)[C@H](Cc1ccccc1)NC(=O)OCc1ccccc1 | Dose-dependent effect | – | >2.4 | – | – | – | –
5 | – | 26.4 | – | CC(C)(C)OC(=O)NCCCC[C@@H](CCS(=O)(=O)c1ccccc1)NC(=O)[C@H](Cc1ccccc1)NC(=O)OCc1ccccc1 | Dose-dependent effect | – | >2.1 | – | – | – | –
6 | – | 9.96 | – | CC(C)(C)OC(=O)NCCCC[C@@H](/C=C/S(=O)(=O)c1ccccc1)NC(=O)[C@@H]1CCCN1C(=O)OCc1ccccc1 | Dose-dependent effect | – | >5.7 | – | – | – | –
7 | 1180 | – | – | CC(C)C[C@H](NC(=O)OCc1ccccc1)C(=O)N[C@H](/C=C/S(=O)(=O)c1ccccc1)CCCCNC(=O)OC(C)(C)C | Dose-dependent effect | – | >46.6 | – | – | – | –
8 | – | 0.66 | – | CC(C)(C)OC(=O)NCCCC[C@@H](/C=C/S(=O)(=O)c1ccccc1)NC(=O)[C@H](Cc1ccccc1)NC(=O)OCc1ccccc1 | Dose-dependent effect | – | >83 | – | – | – | –
9 | – | 0.68 | – | CC(C)(C)OC(=O)NCCCC[C@@H](/C=C/S(=O)(=O)c1cccc2ccccc12)NC(=O)[C@H](Cc1ccccc1)NC(=O)OCc1ccccc1 | Dose-dependent effect | – | >80.1 | – | – | – | –
10 | 1030 | – | – | CC(C)(C)OC(=O)NCCCC[C@@H](/C=C/S(=O)(=O)c1ccc2ccccc2c1)NC(=O)[C@H](Cc1ccccc1)NC(=O)OCc1ccccc1 | Dose-dependent effect | – | >53.4 | – | – | – | –
11 | – | 5.56 | 100 | CN1CCN(C(=O)N[C@@H](Cc2ccccc2)C(=O)N[C@H](/C=C/S(=O)(=O)c2ccccc2)CCc2ccccc2)CC1 [K-777] | Dose-dependent effect | – | > 9.9 | – | – | Active | Active
12 | 310 | – | – | COc1cc(Br)c(S(=O)(=O)NCCCC[C@@H](/C=C/S(=O)(=O)c2ccccc2)NC(=O)[C@H](Cc2ccccc2)NC(=O)OCc2ccccc2)cc1OC | Dose-dependent effect | – | >177.4 | – | – | – | –
